Test results published in ChEMBL document CHEMBL1240504, “Synthesis of substituted thieno[2,3-d]pyrimidine-2,4-dithiones and their S-glycoside analogues as potential antiviral and antibacterial agents” (Eur J Med Chem, 2010).
pEC50, pIC50: −log10 of the molar value. Values after ≈ are worked out from the molar mass of the structure shown.

Experiments:
Escherichia coli [1] = assay: Antibacterial activity against Escherichia coli MTCC 41 after 12 to 16 hrs by turbidity assay; type: functional
Summary of the method: (§1)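 Broth dilution MIC in LB broth. Tubes inoculated, incubated 12–16 h and scored by eye for turbidity (growth) versus clear (no growth).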

Escherichia coli [2] = assay: Antibacterial activity against Escherichia coli MTCC 41 at 128 mg/ml after 16 hrs by disk diffusion test; type: functional; set-up: dose or concentration left out as unconfirmed; details: MTCC 41, 16 h, read-out: IZ
Escherichia coli [3] = assay: Antibacterial activity against Escherichia coli MTCC 41 at 64 mg/ml after 16 hrs by disk diffusion test; type: functional; set-up: dose or concentration left out as unconfirmed; details: MTCC 41, 16 h, read-out: IZ
Staphylococcus aureus [4] = assay: Antibacterial activity against Staphylococcus aureus MTCC 1144 after 12 to 16 hrs by turbidity assay; type: functional; summary of the method: as §1
Staphylococcus aureus [5] = assay: Antibacterial activity against Staphylococcus aureus MTCC 1144 at 128 mg/ml after 16 hrs by disk diffusion test; type: functional; set-up: dose or concentration left out as unconfirmed; details: MTCC 1144, 16 h, read-out: IZ
Staphylococcus aureus [6] = assay: Antibacterial activity against Staphylococcus aureus MTCC 1144 at 64 mg/ml after 16 hrs by disk diffusion test; type: functional; details: MTCC 1144, 16 h, read-out: IZ
Summary of the method: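 Disk diffusion (zone of inhibition). Bacterial isolate spread evenly over an agar plate. A filter disk carrying a known amount of compound was placed on the surface and the compound left to diffuse. The inhibition zone in the lawn was read after 16 h incubation.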

Pseudomonas putida [7] = assay: Antibacterial activity against ampicillin-resistant Pseudomonas putida MTCC 1072 after 12 to 16 hrs by turbidity assay; type: functional; summary of the method: as §1
Pseudomonas putida [8] = assay: Antibacterial activity against ampicillin-resistant Pseudomonas putida MTCC 1072 at 128 mg/ml after 16 hrs by disk diffusion test; type: functional; set-up: dose or concentration left out as unconfirmed; details: MTCC 1072, 16 h, read-out: IZ
Pseudomonas putida [9] = assay: Antibacterial activity against ampicillin-resistant Pseudomonas putida MTCC 1072 at 64 mg/ml after 16 hrs by disk diffusion test; type: functional; set-up: dose or concentration left out as unconfirmed; details: MTCC 1072, 16 h, read-out: IZ
CCRF-CEM = assay: Cytotoxicity against […] human CEM cells after 6 days by XTT assay; type: cell-based; details: 144 h
Summary of the method: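 Uninfected CEM cultures given serial compound dilutions (DMSO, 1:200 final dilution). Incubated 6 days at 37 °C, 5% CO2, then read by XTT formazan. IC50 is the molar concentration causing 50% inhibition of cell growth.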

Human alphaherpesvirus 1 [10] = assay: Antiviral activity against HSV1 infected in african green monkey Vero cells after 6 hrs by plaque reduction assay; type: functional; set-up: scale not given: the % may be the effect or the level left
Summary of the method: (§2)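 Modified plaque reduction in 96-well trays with no thickening overlay. Compounds dissolved in DMSO and diluted into medium, then serially diluted and added in triplicate to confluent Vero monolayers. Titred HSV-1 added in medium with 10% calf serum. Incubated 6 h at 37 °C, 5% CO2. Cells fixed with 3.7% formaldehyde and examined visually. The end-point concentration was taken from the dilution series.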

Vero = assay: Cytotoxicity against african green monkey Vero cells assessed as loss of monolayer present around the plaques; type: cell-based; details: Chlorocebus sabaeus
Summary of the method: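 Vero monolayers in serial-dilution trays with HSV-1, run in triplicate, 6 h at 37 °C, 5% CO2. Cells fixed with 3.7% formaldehyde and examined visually. IC50 is the concentration giving about 50% loss of the monolayer around HSV-1 plaques.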

[11] = tested on: Human immunodeficiency virus 1; assay: Antiviral activity against HIV1 infected in human CEM cells assessed as protection against virus-induced cytopathic effect after 6 days by XTT assay; type: functional, organism-based; details: Human immunodeficiency virus 1, CCRF-CEM, 144 h
Summary of the method: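 CEM T4 lymphocytes received serially diluted compounds (DMSO stock diluted 1:100 in medium, 1:200 final dilution), then HIV-1. Incubated 6 days at 37 °C, 5% CO2. Formazan read spectrophotometrically after XTT, with microscopic check for viable cells. EC50 is the concentration giving 50% protection against the HIV cytopathic effect. AZT-treated wells served as positive control.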

[12] = Therapeutic index, ratio of IC50 for human CEM cells to EC50 for HIV1; type: cell-based, CCRF-CEM; details: read-out: Ratio IC50/EC50
Summary of the method: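 CEM T4 lymphocytes, with or without HIV-1, were incubated with serially diluted compounds (DMSO solution diluted 1:100 in medium; 1:200 final dilution after cells and virus were added) at 37 °C in 5% CO2 for 6 days. Controls were untreated and AZT-treated. Read-out was XTT formazan, measured spectrophotometrically plus microscopy. EC50 is 50% protection from cytopathic effect; IC50 is 50% growth inhibition in uninfected cultures.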

Human alphaherpesvirus 1 [13] = assay: Antiviral activity against HSV1 infected in african green monkey Vero cells assessed as minimum antiviral concentration after 6 hrs; type: functional; summary of the method: as §2

| Compound | MIC (Escherichia coli [1]) | zone of inhibition (Escherichia coli [2]) | zone of inhibition (Escherichia coli [3]) | MIC (Staphylococcus aureus [4]) | zone of inhibition (Staphylococcus aureus [5]) | zone of inhibition at 64000 µg/mL (Staphylococcus aureus [6]) | MIC (Pseudomonas putida [7]) | zone of inhibition (Pseudomonas putida [8]) | zone of inhibition (Pseudomonas putida [9]) | pIC50 (CCRF-CEM) | Activity (Human alphaherpesvirus 1 [10]) | pIC50 (Vero) | pEC50 [11] | selectivity ratio [12] | MAC (Human alphaherpesvirus 1 [13]) |
| --- | --- | --- | --- | --- | --- | --- | --- | --- | --- | --- | --- | --- | --- | --- | --- |
| OC[C@H]1O[C@@H](Sc2nc3sc4c(c3c(=S)[nH]2)CCCCC4)[C@H](O)[C@@H](O)[C@@H]1O | > 128 µg/mL | < 1 mm | < 1 mm | > 128 µg/mL | < 1 mm | < 1 mm | > 128 µg/mL | < 1 mm | < 1 mm | – | – | – | – | – | – |
| Cc1cn([C@H]2C[C@H](N=[N+]=[N-])[C@@H](CO)O2)c(=O)[nH]c1=O [ZIDOVUDINE] | – | – | – | – | – | – | – | – | – | 6.15 | – | – | – | – | – |
| CCOC(=O)c1nn(-c2ccc(C)cc2)c2nc3sc4c(c3c(=S)n12)CCCC4 | 128 µg/mL (≈ 301 µM) | > 3 mm | < 1 mm | 128 µg/mL (≈ 301 µM) | > 3 mm | > 2 mm | 128 µg/mL (≈ 301 µM) | > 3 mm | < 1 mm | – | – | – | – | – | – |
| CC(=O)OC[C@H]1O[C@@H](Sc2nc3sc4c(c3c(=S)[nH]2)CCCC4)[C@H](OC(C)=O)[C@@H](OC(C)=O)[C@@H]1OC(C)=O | > 128 µg/mL | > 2 mm | < 1 mm | > 128 µg/mL | < 1 mm | < 1 mm | > 128 µg/mL | > 2 mm | > 2 mm | < 4.00 | 0% | 6.25 | < 4.00 | > 1 | – |
| C[C@@]1(CO)[C@H](O)CC[C@@]2(C)[C@H]1CC[C@H]1C[C@@H]3C[C@@]12CC[C@]3(O)CO [APHIDICOLIN] | – | – | – | – | – | – | – | – | – | – | 100% | 6.24 | – | – | 0.02 µM |
| CC(=O)c1nn(-c2ccc(Cl)cc2)c2nc3sc4c(c3c(=S)n12)CCCC4 | – | – | – | – | – | – | – | – | – | < 4.00 | 0% | 7.05 | < 4.00 | > 1 | – |
| OC[C@H]1O[C@@H](Sc2nc3sc4c(c3c(=S)[nH]2)CCCC4)[C@H](O)[C@@H](O)[C@@H]1O | > 128 µg/mL | < 1 mm | < 1 mm | > 128 µg/mL | < 1 mm | < 1 mm | 128 µg/mL (≈ 307 µM) | > 3 mm | < 1 mm | < 4.00 | 0% | 6.21 | < 4.00 | > 1 | – |
| CC(=O)OC[C@H]1O[C@@H](Sc2nc3sc4c(c3c(=S)[nH]2)CCCCC4)[C@@H](OC(C)=O)[C@@H]1OC(C)=O | > 128 µg/mL | < 1 mm | < 1 mm | > 128 µg/mL | < 1 mm | < 1 mm | > 128 µg/mL | < 1 mm | < 1 mm | < 4.00 | 0% | 5.94 | < 4.00 | > 1 | – |
| S=c1[nH]c(=S)c2c3c(sc2[nH]1)CCCC3 | 64 µg/mL (≈ 252 µM) | > 3 mm | > 3 mm | 128 µg/mL (≈ 503 µM) | > 3 mm | < 1 mm | 128 µg/mL (≈ 503 µM) | > 3 mm | < 1 mm | 5.19 | 0% | 7.15 | < 4.00 | > 15.4 | – |
| CC(=O)OC[C@H]1O[C@@H](Sc2nc3sc4c(c3c(=S)[nH]2)CCCCC4)[C@H](OC(C)=O)[C@@H](OC(C)=O)[C@@H]1OC(C)=O | > 128 µg/mL | > 2 mm | > 2 mm | > 128 µg/mL | > 2 mm | > 2 mm | 128 µg/mL (≈ 214 µM) | > 3 mm | > 2 mm | – | – | – | – | – | – |
